Measurements taken from paper PMC9233738 (Bioorganic & medicinal chemistry, 2022).
≈ marks a conversion by molar mass, not a printed value. Entries after “also recorded” stand apart in the source; their conditions may differ. Read-outs that look alike come from different tables or passages of the source.

Columns and labels:
[1] = test system: chloroquine-resistant Dd2 strain; test: Antiplasmodial activity against chloroquine-resistant Dd2 strain; format: cell-based, Plasmodium falciparum; settings: for antimalarial activity / potency (in words): qualitative statement
[2] = test system: HepG2 human hepatoma cells; test: Cytotoxicity, HepG2 cells, MTS cell proliferation assay; format: cell-based; settings: for Selectivity: SI = EC50(HepG2)/EC50(Dd2); for EC50: read-out: HepG2 EC50
Method in brief: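 HepG2 human hepatoma cells were seeded at 2,500 cells/well and pre-incubated for 24 h. Serial dilutions of test compound (0–40 μM range) were then added, followed by a further 48 h incubation.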

[3] = Aqueous solubility at pH 2.0, in-house HPLC assay; format: physicochemical
[4] = Aqueous solubility, Biomek FX with pION μSOL evolution software; format: physicochemical; settings: for solubility: pH 6.5

Compound: O=C(Cc1ccc(F)c(F)c1)N1CCC2(CCc3ccc4ccccc4c3O2)CC1 [Compound 5j, 2-(3,4-Difluorophenyl)-1-(3,4-dihydrospiro[benzo[h]chromene-2,4’-piperidin]-1’ yl)ethanone]
- antimalarial activity / potency (in words) [1]: completely lost

Compound: OC1CC2(CCNCC2)Oc2c1ccc1ccccc21 (stereo not shown) [Compound 3a, 3,4-Dihydrospiro[benzo[h]chromene-2,4’-piperidin]-4-ol]
- Selectivity [2]: >54.5
- solubility ([3]; aqueous solution, pH 2): 40 to 80 µM (≈ 10.8 to 21.5 µg/mL)

Compound: OC1CC2(CCN(CCc3ccccc3)CC2)Oc2c1ccc1ccccc21 (stereo not shown) [Compound 3d, 1’-Phenethyl-3,4-dihydrospiro[benzo[h]chromene-2,4’-piperidin]-4-ol]
- solubility ([3]; aqueous medium at pH 2.0, pH 2): 40 to 80 µM (≈ 14.9 to 29.9 µg/mL)
- solubility ([4]; aqueous medium): 40 to 80 µM (≈ 14.9 to 29.9 µg/mL)

Compound: O=C1CC2(CCN(CCc3ccccc3)CC2)Oc2c1ccc1ccccc21 [Compound 2d, 1’-Phenethylspiro[benzo[h]chromene-2,4’-piperidin]-4(3H)-one]
- solubility ([3]; aqueous medium at pH 2.0, pH 2): ≥ 80 µM
- solubility ([4]; aqueous medium): 40 to 80 µM (≈ 14.9 to 29.7 µg/mL)

Compound: O=C1C[C@@]2(CCCN(CCc3ccc(F)c(F)c3)C2)Oc2c1ccc1ccccc21 [Compound 10c, (R)-1’-(3,4-Difluorophenethyl)spiro[benzo[h]chromene-2,3’-piperidin]-4(3H)-one]
- Selectivity [2]: > 30

Compound: O=C1CC2(CCN(C(=O)Cc3ccc(F)c(F)c3)CC2)Oc2c1ccc1ccccc21 [Compound 2l, 1’-(2-(3,4-Difluorophenyl)acetyl)spiro[benzo[h]chromene-2,4’-piperidin]-4(3H)-one]
- antimalarial activity / potency (in words) [1]: completely lost

Compound: 1-(3,4-Difluorophenyl)-2-(1,4-dihydro-2H-spiro[phenanthrene-3,4’-piperidin]-1’-yl)ethan-1-one [Compound 5g]
- EC50 ([1]; read-out: Dd2 EC50, chloroquine-resistant Dd2 strain): > 2.5 µM
- EC50 ([2]; HepG2 cells, 48 h incubation, MTS, n = 3): > 20 µM
- Solubility pH 6.5 ([4]; pH 6.5, Table 6): ^*** (For 20 μM < solubility ≤ 40 μM)

Compound: OC1CC2(CCN(Cc3ccccc3)CC2)Oc2c1ccc1ccccc21 (stereo not shown) [Compound 3c, 1’-Benzyl-3,4-dihydrospiro[benzo[h]chromene-2,4’-piperidin]-4-ol]
- solubility ([3]; aqueous medium at pH 2.0, pH 2): 40 to 80 µM (≈ 14.4 to 28.8 µg/mL)
- solubility ([4]; aqueous medium): 40 to 80 µM (≈ 14.4 to 28.8 µg/mL)

Compound: CCN1CCC2(CC1)CC(O)c1ccc3ccccc3c1O2 (stereo not shown) [Compound 3b, 1’-Ethyl-3,4-dihydrospiro[benzo[h]chromene-2,4’-piperidin]-4-ol]
- solubility ([3]; aqueous solution, pH 2): 20 to 40 µM (≈ 5.95 to 11.9 µg/mL)
- solubility ([4]; aqueous solution): 20 to 40 µM (≈ 5.95 to 11.9 µg/mL)

Compound: O[C@H](CN1CCC2(CC1)C[C@@H](O)c1ccc3ccccc3c1O2)c1ccc(F)c(F)c1 [Compound 3mb]
- Selectivity [2]: <7

Compound: c1ccc2c3c(ccc2c1)CCC1(CCN(CCC2CCCCC2)CC1)O3 [Compound 5e, 1’-(2-Cyclohexylethyl)-3,4-dihydrospiro[benzo[h]chromene-2,4’-piperidine]]
- solubility ([3]; aqueous solution, pH 2): 40 to 80 µM (≈ 14.5 to 29.1 µg/mL)

Compound: c1ccc(CN2CCC3(CCc4ccc5ccccc5c4O3)CC2)cc1 [Compound 5c, 1’-Benzyl-3,4-dihydrospiro[benzo[h]chromene-2,4’-piperidine]]
- solubility ([3]; aqueous medium at pH 2.0, pH 2): 20 to 40 µM (≈ 6.87 to 13.7 µg/mL)

Compound: OC1CC2(CCN(CCC3CCCCC3)CC2)Oc2c1ccc1ccccc21 (stereo not shown) [Compound 3e, 1’-(2-Cyclohexylethyl)-3,4-dihydrospiro[benzo[h]chromene-2,4’-piperidin]-4-ol]
- EC50 ([1]; Plasmodium falciparum, DD2, read-out: Dd2 EC50, chloroquine-resistant Dd2 strain): 0.32 µM
- solubility ([3]; aqueous solution, pH 2): 40 to 80 µM (≈ 15.2 to 30.4 µg/mL)
- solubility ([4]; aqueous solution): 20 to 40 µM (≈ 7.59 to 15.2 µg/mL)

Compound: O[C@@H](CN1CCC2(CC1)C[C@H](O)c1ccc3ccccc3c1O2)c1ccc(F)c(F)c1 [Compound 3mc, (S)-1’-((R)-2-(3,4-Difluorophenyl)-2-hydroxyethyl)-3,4-dihydrospiro[benzo[h]chromene-2,4’-piperidin]-4-ol]
- EC50 ([2]; Homo sapiens, HepG2, 48 h): > 20 µM
- Selectivity [2]: >15

Compound: OC(CN1CCC2(CC1)CC(O)c1ccc3ccccc3c1O2)c1ccc(F)c(F)c1 (stereo not shown) [Compound 1]
- EC50 ([2]; Homo sapiens, HepG2, 48 h): > 20 µM
- Selectivity [2]: >53.3

Compound: O=C1CC2(CCN(CCCc3ccccc3)CC2)Oc2c1ccc1ccccc21 [Compound 2f, 1’-(3-Phenylpropyl)spiro[benzo[h]chromene-2,4’-piperidin]-4(3H)-one]
- solubility ([3]; aqueous medium at pH 2.0, pH 2): 40 to 80 µM (≈ 15.4 to 30.8 µg/mL)
- solubility ([4]; aqueous medium): 20 to 40 µM (≈ 7.71 to 15.4 µg/mL)

Compound: O=C(CN1CCC2(CC1)CC(=O)c1ccc3ccccc3c1O2)c1ccc(F)c(F)c1 [Compound 2g, 1’-(2-(3,4-Difluorophenyl)-2-oxoethyl)spiro[benzo[h]chromene-2,4’-piperidin]-4(3H)-one]
- solubility ([3]; aqueous solution, pH 2): 40 to 80 µM (≈ 16.9 to 33.7 µg/mL)
- solubility ([4]; aqueous solution): 40 to 80 µM (≈ 16.9 to 33.7 µg/mL)

Compound: O=C1CC2(CCN(Cc3ccccc3)CC2)Oc2c1ccc1ccccc21 [Compound 2c, 1’-Benzylspiro[benzo[h]chromene-2,4’-piperidin]-4(3H)-one]
- solubility ([3]; aqueous medium at pH 2.0, pH 2): ≥ 80 µM
- solubility ([4]; aqueous medium): 40 to 80 µM (≈ 14.3 to 28.6 µg/mL)

Compound: OC1CC2(CCN(CCCc3ccccc3)CC2)Oc2c1ccc1ccccc21 (stereo not shown) [Compound 3f, 1’-(3-Phenylpropyl)-3,4-dihydrospiro[benzo[h]chromene-2,4’-piperidin]-4-ol]
- solubility ([3]; aqueous medium at pH 2.0, pH 2): ≥ 80 µM
- solubility ([4]; aqueous medium): ≥ 80 µM

Compound: OC(CN1CCC2(CCc3ccc4ccccc4c3O2)CC1)c1ccc(F)c(F)c1 (stereo not shown) [Compound 5i, 1-(3,4-Difluorophenyl)-2-(3,4-dihydrospiro[benzo[h]chromene-2,4’-piperidin]-1’-yl)ethanol]
- solubility ([3]; aqueous solution, pH 2): 40 to 80 µM (≈ 16.4 to 32.8 µg/mL)

Compound: O=C(CN1CCC2(CC1)CC(O)c1ccc3ccccc3c1O2)c1ccc(F)c(F)c1 (stereo not shown) [Compound 3g, 1-(3,4-Difluorophenyl)-2-(4-hydroxy-3,4-dihydrospiro[benzo[h]chromene-2,4’-piperidin]-1’yl)ethanone]
- solubility ([3]; aqueous solution, pH 2): 20 to 40 µM (≈ 8.47 to 16.9 µg/mL)
- solubility ([4]; aqueous solution): 20 to 40 µM (≈ 8.47 to 16.9 µg/mL)

Compound: Fc1ccc(CCN2CCC3(CCc4ccc5ccccc5c4O3)CC2)cc1F [Compound 5h, 1’-(3,4-Difluorophenethyl)-3,4-dihydrospiro[benzo[h]chromene-2,4’-piperidine]]
- solubility ([3]; aqueous solution, pH 2): 20 to 40 µM (≈ 7.87 to 15.7 µg/mL)

Compound: O=C(Cc1ccc(F)c(F)c1)N1CCC2(CC1)CC(O)c1ccc3ccccc3c1O2 (stereo not shown) [Compound 3l, 2-(3,4-Difluorophenyl)-1-(4-hydroxy-3,4-dihydrospiro[benzo[h]chromene-2,4’-piperidin]-1’yl)ethanone]
- antimalarial activity / potency (in words) [1]: lacked antimalarial activity; also recorded: completely lost

Compound: CCN1CCC[C@@]2(CC(O)c3ccc4ccccc4c3O2)C1 (stereo partly drawn) [Compound 11a, (2R)-1’-Ethyl-3,4-dihydrospiro[benzo[h]chromene-2,3’-piperidin]-4-ol]
- EC50 ([2]; Homo sapiens, HepG2, 48 h): > 20 µM
- Selectivity [2]: >28.8

Compound: O[C@H](CN1CCC2(CC1)C[C@H](O)c1ccc3ccccc3c1O2)c1ccc(F)c(F)c1 [Compound 3md, (S)-1’-((S)-2-(3,4-Difluorophenyl)-2-hydroxyethyl)-3,4-dihydrospiro[benzo[h]chromene-2,4’-piperidin]-4-ol]
- EC50 ([2]; Homo sapiens, HepG2, 48 h): > 20 µM
- Selectivity [2]: > 11

Compound: O=C1CC2(CCN(CCc3ccc(F)c(F)c3)CC2)Oc2c1ccc1ccccc21 [Compound 2h, 1’-(3,4-Difluorophenethyl)spiro[benzo[h]chromene-2,4’-piperidin]-4(3H)-one]
- solubility ([4]; aqueous solution): 10 to 20 µM (≈ 4.07 to 8.15 µg/mL)

Compound: c1ccc2c3c(ccc2c1)CCC1(CCNCC1)O3 [Compound 5a, 3,4-Dihydrospiro[benzo[h]chromene-2,4’-piperidine]]
- solubility ([3]; aqueous solution, pH 2): 40 to 80 µM (≈ 10.1 to 20.3 µg/mL)
- solubility ([4]; aqueous solution): 20 to 40 µM (≈ 5.07 to 10.1 µg/mL)

Compound: O=C1CC2(CCN(CCC3CCCCC3)CC2)Oc2c1ccc1ccccc21 [Compound 2e, 1’-(2-Cyclohexylethyl)spiro[benzo[h]chromene-2,4’-piperidin]-4(3H)-one]
- Selectivity [2]: > 30
- solubility ([3]; aqueous solution, pH 2): 20 to 40 µM (≈ 7.55 to 15.1 µg/mL)
- solubility ([4]; aqueous solution): 10 to 20 µM (≈ 3.78 to 7.55 µg/mL)
